Test [1] has as its target T1, Amine oxidase [flavin-containing] A (Rattus norvegicus, UniProt P21396).
T1 sequence (P21396 whole entry): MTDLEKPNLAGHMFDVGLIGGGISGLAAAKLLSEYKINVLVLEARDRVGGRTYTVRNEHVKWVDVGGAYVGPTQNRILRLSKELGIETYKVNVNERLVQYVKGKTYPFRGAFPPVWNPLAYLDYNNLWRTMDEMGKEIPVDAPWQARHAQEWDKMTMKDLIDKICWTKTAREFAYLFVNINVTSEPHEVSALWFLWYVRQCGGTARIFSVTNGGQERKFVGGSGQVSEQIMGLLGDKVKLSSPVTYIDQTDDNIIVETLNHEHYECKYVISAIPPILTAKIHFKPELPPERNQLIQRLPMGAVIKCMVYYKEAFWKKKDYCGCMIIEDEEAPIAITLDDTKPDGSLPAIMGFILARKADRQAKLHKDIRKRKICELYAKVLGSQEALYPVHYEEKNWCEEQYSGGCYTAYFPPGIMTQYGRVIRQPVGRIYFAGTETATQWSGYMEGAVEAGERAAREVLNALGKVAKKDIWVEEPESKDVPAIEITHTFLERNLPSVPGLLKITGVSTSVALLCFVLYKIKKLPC
Description: Inhibition of MAOA in rat brain mitochondria. In short, it runs like this:
(§1)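 Substrate is 5-HT for MAO-A and DMAPEA for MAO-B. Substrates and their metabolites are measured by HPLC with electrochemical detection. Percent inhibition is taken against enzyme treated the same way without inhibitor and plotted against −log inhibitor concentration to give IC50. Runs are at least two independent experiments, each in triplicate. Ki is from IC50 by Cheng–Prusoff, using the substrate's Km.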

For test [2], the target named is T2, Amine oxidase [flavin-containing] B (Rattus norvegicus, UniProt P19643).
T2 sequence (P19643 whole entry): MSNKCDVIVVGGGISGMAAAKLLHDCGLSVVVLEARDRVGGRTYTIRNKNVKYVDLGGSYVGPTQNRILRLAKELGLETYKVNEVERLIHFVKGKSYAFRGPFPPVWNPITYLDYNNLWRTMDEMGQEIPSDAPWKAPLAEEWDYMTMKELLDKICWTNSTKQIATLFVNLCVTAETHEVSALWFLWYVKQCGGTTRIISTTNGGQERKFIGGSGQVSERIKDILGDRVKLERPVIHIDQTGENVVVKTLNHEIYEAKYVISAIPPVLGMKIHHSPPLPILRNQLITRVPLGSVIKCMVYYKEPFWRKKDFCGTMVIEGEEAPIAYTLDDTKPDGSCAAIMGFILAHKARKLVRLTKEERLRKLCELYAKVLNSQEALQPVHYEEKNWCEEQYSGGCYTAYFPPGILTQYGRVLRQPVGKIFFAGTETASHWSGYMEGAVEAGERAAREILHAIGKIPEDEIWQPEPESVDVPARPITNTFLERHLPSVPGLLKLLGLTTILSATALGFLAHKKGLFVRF
Briefly: Inhibition of MAOB in rat brain mitochondria. The method in brief: as §1

Where a name gives a salt, the structure may show the parent alone.

A word on the Ki: it is a measure of affinity in units of concentration, obtained from inhibition or displacement. `CSc1ccc(CC(C)NCc2ccc(OCc3ccccc3)cc2)cc1` (stereo unspecified): the Ki in test [1] is > 100 µM.

Consider `CSc1ccc2cc(CC(C)N)ccc2c1` (stereo unspecified), for which the Ki in test [1] stood at 0.5 µM. That is a sub-micromolar value.

In the case of `CCCOc1ccc2cc(CC(C)N)ccc2c1` (stereo unspecified), the Ki was determined as 0.68 µM in test [1] and 13.5 µM in test [2]. Consider `CC(N)Cc1ccc2ccccc2c1` (stereo unspecified), for which the Ki is 0.42 µM in test [1] and > 100 µM in test [2]. With `CCCCOc1ccc(CC(C)N)cc1` (stereo unspecified), the Ki in test [1] was 0.32 µM; in test [2] it was > 100 µM. On the same counts, the results for `CCOc1ccc(CC(C)N)cc1` (stereo unspecified) are 0.22 µM and > 100 µM. On the same counts, the results for `CCOc1ccc2cc(CC(C)N)ccc2c1` (stereo unspecified) are 0.45 µM and 13.6 µM. The matching figures for `CC(N)Cc1ccc2cc(OCc3ccccc3)ccc2c1` (stereo unspecified): 3.78 µM and 2.56 µM. Turning to `CCCCOc1ccc2cc(CC(C)NCc3ccccc3)ccc2c1` (stereo unspecified), the Ki in test [1] was 14.5 µM; in test [2], 22.2 µM.

`COc1ccc2cc(CC(C)N)ccc2c1` (stereo unspecified): the figures for the Ki in test [1] and in test [2] were 0.18 µM and 16.3 µM, respectively. The matching figures for `CC(N)Cc1cccc2ccccc12` (stereo unspecified): 5.63 µM and > 100 µM.

In the case of `COc1ccc2cc(CC(C)NCc3ccccc3)ccc2c1` (stereo unspecified), the figures for the Ki in test [1] and in test [2] were 6.93 µM and 24.7 µM, respectively. The matching figures for `CSc1ccc(CC(C)NCc2ccc(O)cc2)cc1` (stereo unspecified): > 100 µM and > 100 µM. `CCCCOc1ccc2cc(CC(C)N)ccc2c1` (stereo unspecified): the affinity in test [1] corresponds to a Ki of 1.53 µM. For the compound `CSc1ccc(CC(C)NCc2ccccc2)cc1` (stereo unspecified), the Ki in test [1] and in test [2] was > 100 µM each time. In the case of `CSc1ccc(CC(C)N)cc1` (stereo unspecified) [4-METHYLTHIOAMPHETAMINE], in test [1], the Ki was found to be 0.25 µM. As to `CC(N)Cc1ccc(OCc2ccccc2)cc1` (stereo unspecified), the results for the Ki in test [1] and in test [2] were 3.42 µM and 0.71 µM, respectively. With `COc1ccc(CC(C)N)cc1` (stereo unspecified) [PARA-METHOXYAMPHETAMINE], the Ki in test [1] is 0.25 µM. Consider `COc1ccc(CNC(C)Cc2ccc(SC)cc2)cc1` (stereo unspecified), for which the Ki in test [1] was > 100 µM. Take `CC(N)Cc1ccccc1` (stereo unspecified) [AMPHETAMINE SULFATE]: the affinity in test [1], expressed as Ki, was 12.2 µM. Same read-out and setting: the figure for `CCCCOc1ccc(CNC(C)Cc2ccc(SC)cc2)cc1` (stereo unspecified) is 90 µM. Take `CCCOc1ccc(CC(C)N)cc1` (stereo unspecified): the values for the Ki in test [1] and in test [2] were 0.13 µM and > 100 µM, respectively.

The record behind these values is ChEMBL document CHEMBL1152788, “Naphthylisopropylamine and N-benzylamphetamine derivatives as monoamine oxidase inhibitors” (Bioorg Med Chem, 2009).
